Data published in ChEMBL document CHEMBL1138284, “Malaria causal prophylactic activity of imidazolidinedione derivatives” (J Med Chem, 2007).
Calls of active or inactive are those of the source. The calls are words filed in the database; no cut-off is given here.

Key:
Plasmodium cynomolgi = assay: Prophylactic parasite potency against Plasmodium cynomolgi sporozoite challenged rhesus monkey at 30 mg/kg/day Intramuscular dose for 3 days; assay type: functional
Procedure, shortened: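 Rhesus monkeys were inoculated with P. cynomolgi sporozoites and given 30 mg/kg IM once daily for 3 days, starting the day before inoculation; two monkeys per group, with untreated controls. Blood smears were taken daily from day 6 for 21 days, then 3×/week for 4 weeks, then 2×/week to 100 days after the last dose. Patency was the first smear-positive day.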

Plasmodium berghei = assay: Antimalarial activity against Plasmodium berghei infected mice (Mus musculus); assay type: functional, organism-based
Plasmodium falciparum [1] = assay: Antimalarial activity against pyrimethamine-sensitive Plasmodium falciparum D6; assay type: functional, organism-based
Plasmodium falciparum [2] = assay: Antimalarial activity against pyrimethamine-resistant Plasmodium falciparum W2; assay type: functional, organism-based
Plasmodium yoelii [3] = assay: Protection against Plasmodium yoelii sporozoite infected mice (Mus musculus) as minimal active perorally daily dose over 3 days; assay type: functional
Procedure, shortened: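 Mice were challenged with P. yoelii sporozoites and dosed orally once daily for 3 consecutive days (days −1, 0, +1), starting the day before challenge. Protection was scored at day 6 as protected mice out of 5 per dose. The minimum active dose was taken from the dose series.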

Plasmodium yoelii [4] = assay: Protection against Plasmodium yoelii sporozoite infected mice (Mus musculus) at 480 mg/kg peroral dose; assay type: functional, organism-based; set-up: dose 480 mg/kg
Plasmodium yoelii [5] = assay: Protection against Plasmodium yoelii sporozoite infected mice (Mus musculus) at 120 mg/kg peroral dose; assay type: functional, organism-based; set-up: dose 120 mg/kg
Plasmodium yoelii [6] = assay: Protection against Plasmodium yoelii sporozoite infected mice (Mus musculus) as minimal active peroral dose; assay type: functional
Procedure, shortened: (§1)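 Mice challenged with Plasmodium yoelii sporozoites received a single oral dose of the test compound. Protection was scored at day 6 as the number of parasite-free mice out of 5 per dose group. The minimum active dose was taken as the lowest dose giving activity.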

[7] = Metabolic stability assessed as half life in human liver microsomes
[8] = Metabolic stability assessed as half life in mouse liver microsomes
Plasmodium yoelii [9] = assay: Protection against Plasmodium yoelii sporozoite infected mice (Mus musculus) at 160 mg/kg peroral dose; assay type: functional, organism-based; set-up: dose 160 mg/kg; procedure, shortened: as §1
Plasmodium yoelii [10] = assay: Protection against Plasmodium yoelii sporozoite infected mice (Mus musculus) at 40 mg/kg peroral dose; assay type: functional, organism-based; set-up: dose 40 mg/kg; procedure, shortened: as §1
Plasmodium yoelii [11] = assay: Protection against Plasmodium yoelii sporozoite infection in mice (Mus musculus) at 10 mg/kg peroral dose; assay type: functional, organism-based; set-up: dose 10 mg/kg; procedure, shortened: as §1
[12] = Half life in iv dosed rat plasma; assay type: ADME, organism-based

| SMILES | half-life ([7]; liver microsomes) | half-life ([8]; liver microsomes) | Activity (Plasmodium cynomolgi) | Activity (Plasmodium berghei) | Activity (Plasmodium falciparum [1]) | Activity (Plasmodium falciparum [2]) | Activity (Plasmodium yoelii [3]) | Activity (Plasmodium yoelii [6]) | Activity (Plasmodium yoelii [9]) | further results |
| --- | --- | --- | --- | --- | --- | --- | --- | --- | --- | --- |
| CC(C)N1C(=O)C(=O)N=C1N/C(=N\C(=O)OC(C)(C)C)Nc1ccc(Cl)c(Cl)c1 |  |  | 68 days |  |  |  |  |  |  |  |
| CC(C)Nc1nc(Nc2ccc(Cl)c(Cl)c2)nc(C(C)C)n1 |  |  |  | inactive | inactive | inactive |  |  |  |  |
| CC(C)N1C(=O)C(=O)N=C1/N=C(/NC(=O)C(C)(C)C)Nc1ccc(Cl)c(Cl)c1 |  |  | 40 days |  |  |  | >480 mg/kg | >160 mg/kg |  | Activity (Plasmodium yoelii [4]): inactive; Activity (Plasmodium yoelii [5]): inactive; half-life ([7]; microsomes): > 60 min; half-life ([8]; microsomes): > 60 min |
| CC(C)C(=O)N/C(=N/C1=NC(=O)C(=O)N1C(C)C)Nc1ccc(Cl)c(Cl)c1 |  |  |  |  |  |  | <30 mg/kg | >160 mg/kg |  |  |
| CCCc1nc(Nc2ccc(Cl)c(Cl)c2)nc(NC(C)C)n1 |  |  |  | inactive | inactive | inactive |  |  |  |  |
| CCC(CC)c1nc(Nc2ccc(Cl)c(Cl)c2)nc(NC(C)C)n1 | > 60 min | > 60 min |  | inactive | inactive | inactive |  |  |  |  |

More lines, main results first:

| half-life ([7]; liver microsomes) | half-life ([8]; liver microsomes) | SMILES | Activity (Plasmodium cynomolgi) | Activity (Plasmodium berghei) | Activity (Plasmodium falciparum [1]) | Activity (Plasmodium falciparum [2]) | Activity (Plasmodium yoelii [3]) | Activity (Plasmodium yoelii [6]) | Activity (Plasmodium yoelii [9]) | further results |
| --- | --- | --- | --- | --- | --- | --- | --- | --- | --- | --- |
| < 10 min | < 10 min | CCCC(=O)N/C(=N\C1=NC(=O)C(=O)N1c1ccc(Cl)c(Cl)c1)NC(C)C |  |  |  |  |  | <10 mg/kg | Active | Activity (Plasmodium yoelii [10]): Active; Activity (Plasmodium yoelii [11]): Active |
| < 10 min | < 10 min | CC(C)N/C(=N/C1=NC(=O)C(=O)N1c1ccc(Cl)c(Cl)c1)NC(=O)C(C)C |  |  |  |  |  | <10 mg/kg | Active | Activity (Plasmodium yoelii [10]): Active |
| > 60 min | > 60 min | CCC(CC)C(=O)N/C(=N/C1=NC(=O)C(=O)N1C(C)C)Nc1ccc(Cl)c(Cl)c1 | 17 days |  |  |  | 7.5 mg/kg | >160 mg/kg |  |  |
| < 10 min | < 10 min | CCC(CC)C(=O)N/C(=N\C1=NC(=O)C(=O)N1c1ccc(Cl)c(Cl)c1)NC(C)C | 15 days |  |  |  |  | <10 mg/kg | Active | half-life [12]: < 10 min |
